How the values were obtained:
[1] = molecular target: Cholinesterase (Equus caballus, UniProt P81908); assay: Inhibition of horse serum BuChE using butyrylthiocholine as substrate by UV spectroscopic analysis
[2] = Permeability of the compound by PAMPA; assay type: physicochemical; details: read-out: permeability
Summary of the method: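 PAMPA-BBB: filter impregnated with porcine brain lipid in dodecane (20 mg/mL). Compound at 100 µg/mL in PBS pH 7.4:ethanol 70:30 in donor. Acceptor held PBS:ethanol 70:30. Incubated 240 min at 25 °C. Acceptor concentration read by UV-Vis at five wavelengths, in four wells, at least three runs. Mean ± SD. 10 reference drugs validated each run.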

[3] = Cytotoxicity against human SH-SY5Y cells assessed as cell viability at 3 uM after 24 hrs by lactate dehydrogenase release assay; assay type: cell-based; details: read-out: Activity
Summary of the method: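 Cells plated at 10^5 per well at least 48 h beforehand, in serum-free DMEM, before confluence. Exposed to compound at 3 µM for 24 h. LDH released to medium measured by colorimetric kit (492/620 nm), expressed as extracellular versus total LDH.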

[4] = tested on: SH-SY5Y; assay: Neuroprotective activity in human SH-SY5Y cells assessed as protection against rotenone-oligomycin-induced toxicity at 0.3 uM preincubated for 24 hrs before rotenone-oligomycin addition measured after 24 hrs by lactate dehydrogenase release assay; assay type: functional
Summary of the method: (§1)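 Pre-incubation: compound given to cells (10^5/well, serum-free DMEM) for 24 h. Medium then replaced with fresh medium holding compound plus rotenone 30 µM and oligomycin A 10 µM for another 24 h. LDH release read. Protection = 100 minus normalized toxin-induced LDH release above basal. Mean of 4 independent experiments in triplicate.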

[5] = tested on: SH-SY5Y; assay: Neuroprotective activity in human SH-SY5Y cells assessed as protection against rotenone-oligomycin-induced toxicity at 1 uM preincubated for 24 hrs before rotenone-oligomycin addition measured after 24 hrs by lactate dehydrogenase release assay; assay type: functional; summary of the method: as §1
[6] = tested on: SH-SY5Y; assay: Neuroprotective activity in human SH-SY5Y cells assessed as protection against rotenone-oligomycin-induced toxicity at 3 uM preincubated for 24 hrs before rotenone-oligomycin addition measured after 24 hrs by lactate dehydrogenase release assay; assay type: functional; summary of the method: as §1
[7] = tested on: SH-SY5Y; assay: Neuroprotective activity in human SH-SY5Y cells assessed as protection against rotenone-oligomycin-induced toxicity at 0.3 uM co-incubated with rotenone-oligomycin measured after 24 hrs by lactate dehydrogenase release assay; assay type: functional
Summary of the method: (§2)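 Co-incubation: cells (10^5/well, serum-free DMEM) given compound together with rotenone 30 µM plus oligomycin A 10 µM for 24 h. Cell death by LDH release. Protection: basal LDH subtracted from toxin-induced release, normalized to 100%, then subtracted from 100. Mean of 4 independent experiments in triplicate.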

[8] = tested on: SH-SY5Y; assay: Neuroprotective activity in human SH-SY5Y cells assessed as protection against rotenone-oligomycin-induced toxicity at 1 uM co-incubated with rotenone-oligomycin measured after 24 hrs by lactate dehydrogenase release assay; assay type: functional; summary of the method: as §2
[9] = tested on: SH-SY5Y; assay: Neuroprotective activity in human SH-SY5Y cells assessed as protection against rotenone-oligomycin-induced toxicity at 3 uM co-incubated with rotenone-oligomycin measured after 24 hrs by lactate dehydrogenase release assay; assay type: functional; summary of the method: as §2
[10] = tested on: SH-SY5Y; assay: Inhibition of calcium channel in human SH-SY5Y cells assessed as blockade of K+-evoked cytosolic calcium increase at 3 uM after 15 mins using Fluo-4/AM by fluorescence microplate reader analysis; assay type: cell-based
Summary of the method: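 Confluent cells loaded with Fluo-4/AM 4 µM for 1 h at 37 °C, washed twice in Krebs-Hepes, then 15 min at room temperature. Compound (3 µM) applied 10 min before K+ raised to 70 mM final. Triton X-100 (5%) and MnCl2 (1 mM) gave maximal and basal fluorescence. Nifedipine 3 µM as positive control. Mean of 3 experiments.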

[11] = tested on: SH-SY5Y; assay: Antioxidant activity in human SH-SY5Y cells assessed as rotenone-oligomycin-induced sequestering of mitochondrial free radicals at 0.3 uM after 120 mins using DCFH-DA by fluorescence microplate reader analysis; assay type: functional
Summary of the method: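 Intracellular ROS probe: cells grown to confluence, loaded with 10 µM DCFH-DA for 45 min, basal fluorescence read. Rotenone 30 µM, oligomycin A 10 µM and compound 0.3 µM then added together at t = 0. Fluorescence change read after 120 min (ex 485/em 520 nm). Trolox 0.3 µM served as positive control. Mean of 3 independent experiments.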

Cholinesterase, sequence (P81908 whole entry): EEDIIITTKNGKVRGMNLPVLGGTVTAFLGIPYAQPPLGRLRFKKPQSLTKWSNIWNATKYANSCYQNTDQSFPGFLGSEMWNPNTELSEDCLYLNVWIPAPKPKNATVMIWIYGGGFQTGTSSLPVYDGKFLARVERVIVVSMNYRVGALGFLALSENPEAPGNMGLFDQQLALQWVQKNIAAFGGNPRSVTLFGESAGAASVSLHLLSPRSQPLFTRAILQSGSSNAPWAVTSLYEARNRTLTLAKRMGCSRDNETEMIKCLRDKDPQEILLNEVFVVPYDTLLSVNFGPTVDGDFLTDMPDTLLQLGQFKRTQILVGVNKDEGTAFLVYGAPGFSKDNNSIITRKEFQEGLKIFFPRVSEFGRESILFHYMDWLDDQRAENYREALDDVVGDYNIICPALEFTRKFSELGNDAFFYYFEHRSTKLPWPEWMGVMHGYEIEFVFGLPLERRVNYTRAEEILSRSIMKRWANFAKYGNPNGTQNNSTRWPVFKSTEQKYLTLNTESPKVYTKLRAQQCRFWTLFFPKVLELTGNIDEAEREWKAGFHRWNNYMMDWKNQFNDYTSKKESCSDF

**Q.** Which results are given for `CC(=O)n1c2ccccc2sc2ccc(Cl)cc2n1C(C)=O`?
**A.** IC50 [1]: > 100 µM; Papp [2]: 12.3 ×10⁻⁶ cm/s; viability at 24 h, 3 µM [3]: 100%; Activity [4]: 79.8%; Activity [5]: 88.9%; Activity [6]: 91.1%; Activity [7]: 9.3%; Activity [8]: 38.3%; Activity [9]: 38.3%

**Q.** For `O=C(CN1CCCCC1)n1c2ccccc2sc2cccc(Cl)c2n1C(=O)CN1CCCCC1`, which IC50 [1] is on record?
**A.** Its IC50 is 0.9 µM.

**Q.** And the Papp [2]?
**A.** Its Papp is 7.3 ×10⁻⁶ cm/s.

**Q.** What about the viability at 24 h, 3 µM [3] of the same compound?
**A.** The viability at 24 h, 3 µM was 100%.

**Q.** And the Activity [4]?
**A.** The Activity was 90.5%.

**Q.** And the Activity [5]?
**A.** Its Activity is 83.9%.

**Q.** What about the Activity [6] of the same compound?
**A.** The Activity was 83.4%.

**Q.** What about the Activity [7] of the same compound?
**A.** The Activity was 43.3%.

**Q.** And the Activity [8]?
**A.** Its Activity is 38.2%.

**Q.** What about the Activity [9] of the same compound?
**A.** Its Activity is 35.6%.

**Q.** With `COC(=O)C1=C(C)NC(C)=C(C(=O)OC)C1c1ccccc1[N+](=O)[O-]` as the compound, how does the inhibition [10] read?
**A.** The inhibition was 47.9%.

**Q.** For `O=C(CCN1CCCCC1)n1c2ccccc2sc2ccc(Cl)cc2n1C(=O)CCN1CCCCC1`, which IC50 [1] is on record?
**A.** The IC50 was > 100 µM.

**Q.** What about the Papp [2] of the same compound?
**A.** The Papp was 5.3 ×10⁻⁶ cm/s.

**Q.** What about the viability at 24 h, 3 µM [3] of the same compound?
**A.** Its viability at 24 h, 3 µM is 100%.

**Q.** And the Activity [4]?
**A.** The Activity was 84.6%.

**Q.** And the Activity [5]?
**A.** Its Activity is 90.4%.

**Q.** What about the Activity [6] of the same compound?
**A.** Its Activity is 96.4%.

**Q.** And the Activity [7]?
**A.** Its Activity is 53%.

**Q.** What about the Activity [8] of the same compound?
**A.** Its Activity is 55.4%.

**Q.** What about the Activity [9] of the same compound?
**A.** The Activity was 63%.

**Q.** And the Activity [11]?
**A.** The Activity was 18.8%.

**Q.** And the inhibition [10]?
**A.** Its inhibition is 16.2%.

**Q.** For `O=C(CCN1CCCC1)n1c2ccccc2sc2ccc(Cl)cc2n1C(=O)CCN1CCCC1`, which IC50 [1] is on record?
**A.** The IC50 was > 100 µM.

**Q.** And the Papp [2]?
**A.** Its Papp is 3.7 ×10⁻⁶ cm/s.

**Q.** And the viability at 24 h, 3 µM [3]?
**A.** Its viability at 24 h, 3 µM is 100%.

**Q.** What about the Activity [4] of the same compound?
**A.** Its Activity is 99.3%.

**Q.** What about the Activity [5] of the same compound?
**A.** The Activity was 94.6%.

**Q.** What about the Activity [6] of the same compound?
**A.** The Activity was 92.4%.

**Q.** What about the Activity [7] of the same compound?
**A.** Its Activity is 40.7%.

**Q.** And the Activity [8]?
**A.** Its Activity is 45.9%.

**Q.** And the Activity [9]?
**A.** Its Activity is 32.7%.

**Q.** What does the source list for `CN1CCN(CC(=O)n2c3ccccc3sc3ccc(Cl)cc3n2C(=O)CN2CCN(C)CC2)CC1`?
**A.** IC50 [1]: > 100 µM; Papp [2]: 5.9 ×10⁻⁶ cm/s; viability at 24 h, 3 µM [3]: 100%; Activity [4]: 86%; Activity [5]: 96.4%; Activity [6]: 97.5%; Activity [7]: 50.6%; Activity [8]: 42.6%; Activity [9]: 35.7%; Activity [11]: 24.3%; inhibition [10]: 9.3%

**Q.** Which IC50 [1] does the source give for `COc1ccc2c(c1)sc1ccccc1n(C(C)=O)n2C(C)=O` here?
**A.** The IC50 was > 100 µM.

**Q.** And the Papp [2]?
**A.** Its Papp is 12.6 ×10⁻⁶ cm/s.

**Q.** What about the viability at 24 h, 3 µM [3] of the same compound?
**A.** Its viability at 24 h, 3 µM is 100%.

**Q.** And the Activity [4]?
**A.** The Activity was 89.7%.

**Q.** And the Activity [5]?
**A.** Its Activity is 97%.

**Q.** What about the Activity [6] of the same compound?
**A.** Its Activity is 95.7%.

**Q.** What about the Activity [7] of the same compound?
**A.** The Activity was 49.9%.

**Q.** And the Activity [8]?
**A.** The Activity was 50.1%.

**Q.** What about the Activity [9] of the same compound?
**A.** The Activity was 53.8%.

**Q.** What about the Activity [11] of the same compound?
**A.** The Activity was 21.6%.

**Q.** And the inhibition [10]?
**A.** The inhibition was 13.1%.

**Q.** With `Cc1c(C)c2c(c(C)c1O)CCC(C)(C(=O)O)O2` (stereo unspecified) [TROLOX] as the compound, how does the Activity [6] read?
**A.** The Activity was 56.1%.

**Q.** What about the Activity [9] of the same compound?
**A.** The Activity was 55.7%.

**Q.** What about the Activity [11] of the same compound?
**A.** The Activity was 22.3%.

**Q.** What does the source list for `CC(=O)n1c2ccccc2sc2cc(C(F)(F)F)ccc2n1C(C)=O`?
**A.** IC50 [1]: > 100 µM; Papp [2]: 4 ×10⁻⁶ cm/s; viability at 24 h, 3 µM [3]: 100%; Activity [4]: 76.4%; Activity [5]: 91.1%; Activity [6]: 92.2%; Activity [7]: 20.7%; Activity [8]: 35%; Activity [9]: 35.8%

**Q.** What does the source list for `Clc1ccc2c(c1)Sc1ccccc1N=N2`?
**A.** IC50 [1]: > 100 µM; Papp [2]: 12.3 ×10⁻⁶ cm/s; viability at 24 h, 3 µM [3]: 100%; Activity [4]: 90.3%; Activity [5]: 90.2%; Activity [6]: 84.4%; Activity [7]: 40.5%; Activity [8]: 31.4%; Activity [9]: 38.8%

**Q.** With `CN(C)CCC(=O)n1c2ccccc2sc2ccc(Cl)cc2n1C(=O)CCN(C)C` as the compound, how does the IC50 [1] read?
**A.** The IC50 was 0.7 µM.

**Q.** What about the Papp [2] of the same compound?
**A.** Its Papp is 14.2 ×10⁻⁶ cm/s.

**Q.** And the viability at 24 h, 3 µM [3]?
**A.** The viability at 24 h, 3 µM was 100%.

**Q.** What about the Activity [4] of the same compound?
**A.** Its Activity is 75.9%.

**Q.** What about the Activity [5] of the same compound?
**A.** The Activity was 92.1%.

**Q.** And the Activity [6]?
**A.** Its Activity is 96.1%.

**Q.** What about the Activity [7] of the same compound?
**A.** Its Activity is 8.1%.

**Q.** What about the Activity [8] of the same compound?
**A.** Its Activity is 20.4%.

**Q.** And the Activity [9]?
**A.** Its Activity is 15.9%.

**Q.** For `CC(=O)n1[nH]c2ccc([N+](=O)[O-])cc2sc2ccccc21`, which IC50 [1] is on record?
**A.** Its IC50 is > 100 µM.

**Q.** What about the Papp [2] of the same compound?
**A.** Its Papp is 3.9 ×10⁻⁶ cm/s.

**Q.** And the viability at 24 h, 3 µM [3]?
**A.** The viability at 24 h, 3 µM was 100%.

**Q.** What about the Activity [4] of the same compound?
**A.** Its Activity is 83.8%.

**Q.** And the Activity [5]?
**A.** The Activity was 75.8%.

**Q.** What about the Activity [6] of the same compound?
**A.** Its Activity is 72.7%.

**Q.** And the Activity [7]?
**A.** Its Activity is 26.2%.

**Q.** What about the Activity [8] of the same compound?
**A.** Its Activity is 27.8%.

**Q.** What about the Activity [9] of the same compound?
**A.** The Activity was 21.9%.

**Q.** Which IC50 [1] does the source give for `CC(=O)n1c2ccccc2sc2cc(Cl)ccc2n1C(C)=O` here?
**A.** The IC50 was > 100 µM.

**Q.** And the Papp [2]?
**A.** Its Papp is 10.1 ×10⁻⁶ cm/s.

**Q.** What about the viability at 24 h, 3 µM [3] of the same compound?
**A.** Its viability at 24 h, 3 µM is 100%.

**Q.** What about the Activity [4] of the same compound?
**A.** The Activity was 64.8%.

**Q.** What about the Activity [5] of the same compound?
**A.** The Activity was 76.6%.

**Q.** And the Activity [6]?
**A.** The Activity was 81.5%.

**Q.** What about the Activity [7] of the same compound?
**A.** Its Activity is 49%.

**Q.** And the Activity [8]?
**A.** Its Activity is 59.2%.

**Q.** What about the Activity [9] of the same compound?
**A.** The Activity was 63.2%.

**Q.** What about the Activity [11] of the same compound?
**A.** Its Activity is 24.3%.

**Q.** And the inhibition [10]?
**A.** The inhibition was 21.5%.
